Consider four molecules from ChEMBL document CHEMBL1129574, “Synthesis, structure-activity relationships, and pharmacokinetic properties of dihydroorotate dehydrogenase inhibitors: 2-cyano-3-cyclopropyl-3-hydroxy-N-[3'-methyl-4'-(trifluoromethyl)phenyl ] propenamide and related compounds” (J Med Chem, 1996).

Data set [1] has as its system Rattus norvegicus. The data set is described as follows: In vivo for its ability to inhibit delayed type hypersensitivity in rat following 10 mg/kg administration.
In data set [2] the target is Dihydroorotate dehydrogenase (quinone), mitochondrial (Rattus norvegicus, UniProt Q63707). Briefly: Inhibitory concentration tested against enzyme dihydroorotate dehydrogenase in rat.
Data set [3] addresses Dihydroorotate dehydrogenase (quinone), mitochondrial (Mus musculus, UniProt O35435). The data set is described as follows: Inhibitory concentration tested on enzyme dihydroorotate dehydrogenase in mouse.
Data set [4] concerns Mus musculus. Briefly: Compound was tested in vivo for its ability to inhibit DTH(delayed type hypersensitivity ) in mouse at a concentration of 10 mg/kg. Format: functional. The gist of the method:
(§1)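 Male CD-1 mice (25–30 g, n = 8-16) sensitized day 0 by s.c. 1 mg methylated BSA in saline/Freund's complete adjuvant; negative controls saline/FCA. Day 7 challenge: MBSA 0.1 mg into right hind footpad, saline in left. Oral dosing once daily days 4–6 plus twice on day 7 (1 h before, 6 h after challenge). Paw edema read 24 h post-challenge; Student's t-test.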

Data set [5] has as its system Rattus norvegicus. Briefly: Compound was tested in vivo for its ability to inhibit DTH(delayed type hypersensitivity ) in rat at a concentration of 1 mg/kg. Format: functional. The gist of the method: (§2)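 Male CFHB rats (160-180 g, n=7-12) sensitized day 0 by tail-base s.c. FCA (0.4 mg M. tuberculosis in liquid paraffin); controls got incomplete adjuvant. Day 7 challenge: soluble M. tuberculosis extract 0.4 mg into right hind footpad, saline in left. Oral dosing once daily days 4-6 and twice day 7 (1 h before, 6 h after). Edema read at 24 h; Student's t-test.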

Data set [6] in a line: t1/2 in rat plasma after oral dose (10 mg/kg). Format: ADME, organism-based. The gist of the method: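 Male Wistar CFHB rats (190–220 g, n=3/time point) given 10 mg/kg orally by gavage (10 mL/kg). Cardiac-puncture blood under ether at 0, 1, 3, 6, 24, 48, 72 h, individual heparinized samples; plasma kept at −20 °C. Levels by HPLC (ODS column, 0.1 M pH 7 phosphate 65%/acetonitrile 35%, UV 300 nm), internal standard, peak-area calibration from spiked blank plasma.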

Data set [7] deals with Mus musculus. Briefly: Compound was tested in vivo for its ability to inhibit DTH(delayed type hypersensitivity ) in mouse at a concentration of 30 mg/kg. Format: functional. The gist of the method: as §1
A short description of data set [8]: t1/2 in mouse plasma after oral dose (30/mg/Kg). The format is ADME, organism-based. The gist of the method:
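Male CD-1 mice (25–32 g, n=5/time point) gavaged orally 30 mg/kg (10 mL/kg). Blood by exsanguination under ether at 0, 1, 3, 6, 24, 48, 72 h, pooled per time point, heparinized; plasma stored −20 °C. Drug quantified by reversed-phase HPLC (ODS, pH 7 phosphate/acetonitrile 65:35, UV 300 nm) with internal standard and spiked-plasma calibration.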

Data set [9] relates to Rattus norvegicus. The data set is described as follows: Compound was tested in vivo for its ability to inhibit DTH(delayed type hypersensitivity )in rat at a concentration of 50 mg/kg.
The subject of data set [10] is Mus musculus. Briefly: In vivo for its ability to inhibit delayed type hypersensitivity in mouse following 30 mg/kg administration. The format is functional. The gist of the method: as §1
Data set [11] concerns Rattus norvegicus. The data set is described as follows: Compound was tested in vivo for its ability to inhibit DTH(delayed type hypersensitivity )in rat at a concentration of 1 mg/kg. Format: functional. The gist of the method: as §2
Data set [12] has as its system Mus musculus. The data set is described as follows: Compound was tested in vivo for its ability to inhibit DTH(delayed type hypersensitivity )in mouse at a concentration of 30 mg/kg. The format is functional. The essentials:
as §1

Some results are limits rather than exact numbers.

What is called inhibition in vivo is the change of the read-out against control, counted positive when it falls. By IC50 is commonly meant the concentration needed to halve the response being measured. A high value points to a need for much substance. As usually defined, the half-life is the time in which the quantity being followed falls by half.

Chain of Dihydroorotate dehydrogenase (quinone), mitochondrial (Mus musculus, UniProt O35435) (O35435 whole entry): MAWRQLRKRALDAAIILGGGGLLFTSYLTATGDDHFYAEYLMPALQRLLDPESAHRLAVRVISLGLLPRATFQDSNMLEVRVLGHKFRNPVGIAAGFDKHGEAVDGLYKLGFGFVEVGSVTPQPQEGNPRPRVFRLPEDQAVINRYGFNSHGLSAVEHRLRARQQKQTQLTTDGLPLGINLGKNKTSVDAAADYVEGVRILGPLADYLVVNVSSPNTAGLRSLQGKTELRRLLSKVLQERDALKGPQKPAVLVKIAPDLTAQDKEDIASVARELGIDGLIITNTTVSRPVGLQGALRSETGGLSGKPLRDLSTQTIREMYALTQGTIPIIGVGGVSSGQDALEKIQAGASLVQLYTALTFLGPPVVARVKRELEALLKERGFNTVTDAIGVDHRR
Chain of Dihydroorotate dehydrogenase (quinone), mitochondrial (Rattus norvegicus, UniProt Q63707) (Q63707 whole entry): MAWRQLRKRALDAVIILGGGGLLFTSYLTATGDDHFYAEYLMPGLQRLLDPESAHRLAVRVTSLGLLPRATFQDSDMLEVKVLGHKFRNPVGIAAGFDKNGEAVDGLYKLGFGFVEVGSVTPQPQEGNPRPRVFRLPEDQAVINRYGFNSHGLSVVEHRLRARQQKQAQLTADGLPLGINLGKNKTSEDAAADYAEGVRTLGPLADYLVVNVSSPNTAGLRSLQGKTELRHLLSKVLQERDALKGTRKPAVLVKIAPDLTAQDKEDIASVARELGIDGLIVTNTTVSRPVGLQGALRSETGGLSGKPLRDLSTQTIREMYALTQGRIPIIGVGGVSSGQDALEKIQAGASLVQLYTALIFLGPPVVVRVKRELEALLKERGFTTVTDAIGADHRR

`N#C/C(C(=O)Nc1ccc(C(F)(F)F)cc1)=C(/O)c1ccc(C(F)(F)F)cc1`: the inhibition in vivo at 10 mg/kg in the data set with Rattus norvegicus [1] was found to be 16%; with Mus musculus [4], 17%. The IC50 in data set [2] and in [3] was over 10000 nM throughout.
In turn, `N#C/C(C(=O)Nc1ccc(SC(F)(F)F)cc1)=C(/O)C1CC1` showed an inhibition in vivo at 1 mg/kg in the data set with Rattus norvegicus [5] of 58%. The values for the half-life in [6] and in data set [8] were 2 h and 6 h, respectively. In data set [3], this molecule showed a half-inhibitory concentration (IC50) of 100 nM. This molecule returned an inhibition in vivo at 30 mg/kg with Mus musculus [7] of 39%.
With `N#C/C(C(=O)Nc1ccc([N+](=O)[O-])cc1)=C(/O)C1CC1`, the inhibition in vivo at 50 mg/kg in the data set on Rattus norvegicus [9] came to 90%. This molecule returned an inhibition in vivo at 30 mg/kg in the data set with Mus musculus [10] of 64%. In addition, the half-life in data set [6] is 4 h; in [8], 8 h. Also, the half-inhibitory concentration (IC50) in data set [2] is 21 nM; in [3], 50 nM.
With `N#C/C(C(=O)Nc1ccc(OC(F)(F)F)cc1)=C(/O)C1CC1`, in the data set on Rattus norvegicus [11], the inhibition in vivo at 1 mg/kg amounted to 78%. In the data set on Mus musculus [12], this molecule returned an inhibition in vivo at 30 mg/kg of 85%. Moreover, the results for the half-life in data set [6] and in [8] were 22 h and 42 h, respectively. Moreover, the values for the half-inhibitory concentration (IC50) in data set [2] and in data set [3] were 5 nM and 173 nM, respectively.
